Measured values published in ChEMBL document CHEMBL1671686, “Carbapenem-resistant KPC-2-producing Escherichia coli in a Tel Aviv Medical Center, 2005 to 2008” (2010).
Converted amounts (≈) assume the structure as drawn.

How the values were obtained:
Type in all cases: functional
Escherichia coli [1] = assay: Antimicrobial activity against Escherichia coli isolate 1679T expressing beta-lactamase KPC2, TEM and PFGE cluster 6 isolated from peritoneal fluid of patient by agar dilution method
How it was run: (§1)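 Transformant strains. Plasmids purified from the clinical isolates were electroporated into E. coli DH10B. Transformants were selected on LB agar with 100 μg/ml ampicillin, and colonies were PCR-screened for blaKPC before susceptibility testing.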

Escherichia coli [2] = assay: Antimicrobial activity against Escherichia coli isolate 339 expressing beta-lactamase KPC2, TEM and PFGE cluster 5 isolated from peritoneal fluid of patient by agar dilution method
How it was run: (§2)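 Clinical carbapenem-resistant E. coli isolates from the hospital, February 2005 to October 2008. Carbapenem MICs were determined by agar dilution following CLSI protocols.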

Escherichia coli [3] = assay: Antimicrobial activity against Escherichia coli isolate 540 expressing beta-lactamase KPC2, TEM and PFGE cluster 4 isolated from synovial fluid of patient by agar dilution method; how it was run: as §2
Escherichia coli [4] = assay: Antimicrobial activity against Escherichia coli isolate 360T expressing beta-lactamase KPC2, OXA-9 and PFGE cluster 1 isolated from urine of patient by agar dilution method; how it was run: as §1
Escherichia coli [5] = assay: Antimicrobial activity against Escherichia coli isolate 1679 expressing beta-lactamase KPC2, SHV-12, TEM and PFGE cluster 6 isolated from peritoneal fluid of patient by agar dilution method; how it was run: as §2
Escherichia coli [6] = assay: Antimicrobial activity against Escherichia coli isolate 386T expressing beta-lactamase KPC2, OXA-9 and PFGE cluster 1 isolated from wound of patient by agar dilution method; how it was run: as §1
Escherichia coli [7] = assay: Antimicrobial activity against Escherichia coli isolate 386 expressing beta-lactamase KPC2, CTX-M-15, OXA-9, TEM and PFGE cluster 1 isolated from wound of patient by agar dilution method
How it was run: (§3)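 Clinical carbapenem-resistant E. coli isolates collected Feb 2005–Oct 2008. Carbapenem MICs determined by agar dilution following CLSI protocols.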

Escherichia coli [8] = assay: Antimicrobial activity against Escherichia coli isolate 543T expressing beta-lactamase KPC2 and PFGE cluster 4 isolated from synovial fluid of patient by agar dilution method; how it was run: as §1
Escherichia coli [9] = assay: Antimicrobial activity against Escherichia coli isolate 157T expressing beta-lactamase KPC2 and PFGE cluster 3 isolated from urine of patient by agar dilution method; how it was run: as §1
Escherichia coli [10] = assay: Antimicrobial activity against Escherichia coli isolate 339T expressing beta-lactamase KPC2 and PFGE cluster 5 isolated from peritoneal fluid of patient by agar dilution method; how it was run: as §1
Escherichia coli [11] = assay: Antimicrobial activity against Escherichia coli isolate 360 expressing beta-lactamase KPC2, CTX-M-15, OXA-9, TEM and PFGE cluster 1 isolated from urine of patient by agar dilution method; settings: isolate 360, Urine; how it was run: as §3
Escherichia coli [12] = assay: Antimicrobial activity against Escherichia coli isolate 547 expressing beta-lactamase KPC2, TEM and PFGE cluster 4 isolated from blood of patient by agar dilution method; how it was run: as §3
Escherichia coli [13] = assay: Antimicrobial activity against Escherichia coli isolate 544 expressing beta-lactamase KPC2, TEM and PFGE cluster 4 isolated from abscess of patient by agar dilution method; how it was run: as §2
Escherichia coli [14] = assay: Antimicrobial activity against Escherichia coli isolate 543 expressing beta-lactamase KPC2, CTX-M-15, TEM and PFGE cluster 4 isolated from synovial fluid of patient by agar dilution method; how it was run: as §2
Escherichia coli [15] = assay: Antimicrobial activity against Escherichia coli DH10B by Etest; settings: K-12 DH10B
Escherichia coli [16] = assay: Antimicrobial activity against Escherichia coli isolate 329 expressing beta-lactamase KPC2, CTX-M-2, TEM and PFGE cluster 2 isolated from blood of patient by agar dilution method; how it was run: as §2
Escherichia coli [17] = assay: Antimicrobial activity against Escherichia coli isolate 547T expressing beta-lactamase KPC2 and PFGE cluster 4 isolated from blood of patient by agar dilution method; how it was run: as §1
Escherichia coli [18] = assay: Antimicrobial activity against Escherichia coli isolate 157 expressing beta-lactamase KPC2, CTX-M-15, TEM and PFGE cluster 3 isolated from urine of patient by agar dilution method; settings: isolate 157, Urine; how it was run: as §3
Escherichia coli [19] = assay: Antimicrobial activity against Escherichia coli isolate 329T expressing beta-lactamase KPC2 and PFGE cluster 2 isolated from blood of patient by agar dilution method; how it was run: as §1

C[C@@H](O)[C@H]1C(=O)N2C(C(=O)O)=C(S[C@@H]3CN[C@H](CNS(N)(=O)=O)C3)[C@H](C)[C@H]12 [DORIPENEM]
MIC (Escherichia coli [1]): 0.5 µg/mL (≈ 1.19 µM) | MIC (Escherichia coli [2]): 1 µg/mL (≈ 2.38 µM) | MIC (Escherichia coli [3]): 1 µg/mL (≈ 2.38 µM) | MIC (Escherichia coli [4]): < 0.5 µg/mL | MIC (Escherichia coli [5]): 8 µg/mL (≈ 19 µM) | MIC (Escherichia coli [6]): < 0.5 µg/mL | MIC (Escherichia coli [7]): 1 µg/mL (≈ 2.38 µM) | MIC (Escherichia coli [8]): < 0.5 µg/mL | MIC (Escherichia coli [9]): 1 µg/mL (≈ 2.38 µM) | MIC (Escherichia coli [10]): 0.5 µg/mL (≈ 1.19 µM) | MIC (Escherichia coli [11]): 1 µg/mL (≈ 2.38 µM) | MIC (Escherichia coli [12]): < 0.5 µg/mL | MIC (Escherichia coli [13]): 1 µg/mL (≈ 2.38 µM) | MIC (Escherichia coli [14]): 2 µg/mL (≈ 4.76 µM) | MIC (Escherichia coli [15]): < 0.5 µg/mL | MIC (Escherichia coli [16]): 4 µg/mL (≈ 9.51 µM) | MIC (Escherichia coli [17]): < 0.5 µg/mL | MIC (Escherichia coli [18]): 2 µg/mL (≈ 4.76 µM) | MIC (Escherichia coli [19]): 1 µg/mL (≈ 2.38 µM)
